Data as given in ChEMBL document CHEMBL4610036, “Discovery of small molecule antagonists of chemokine receptor CXCR6 that arrest tumor growth in SK-HEP-1 mouse xenografts as a model of hepatocellular carcinoma” (Bioorg Med Chem Lett, 2020).
Calls of active or inactive are those of the source. The calls are words filed in the database; no cut-off is given here.

Experiments:
[1] = system: SK-HEP1; assay: Toxicity in human SKHEP1 cells assessed as effect on cell viability after 72 hrs; format: cell-based; settings: sk-hep1, 72 h
[2] = AUC in mouse at 10 mg/kg, po; format: ADME, organism-based; settings: in vivo
Outline: (§1)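 Mice dosed orally by gavage, dose volume set by morning body weight. Serial blood samples (~30 μl) from submandibular or saphenous vein into K2EDTA. Plasma separated by centrifugation at 3000 g, stored at −70 °C, analysed by LC/MS/MS.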

[3] = Stability in human plasma; format: ADME, cell-free
[4] = Ratio of solubility of compound in aqueous buffer at pH 5 to 7.4 to IC50 for Prolink-tagged human CXCR6 receptor by DiscoveRx cell based assay; format: physicochemical
[5] = target: T1, C-X-C chemokine receptor type 6 (Homo sapiens, UniProt O00574); assay: Antagonist activity at Prolink-tagged human CXCR6 receptor assessed as inhibition of forskolin-induced cAMP accumulation by DiscoveRx cell based assay relative to control; format: functional; set-up: concentration or dose not given beside the values; settings: concentration not given here
Outline: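 CXCR6 β-arrestin cells in OptiMEM with 2% FBS, 500 cells/well, grown overnight; compounds added, then forskolin with 20 nM CXCL16 (stock concentrations) in HBSS/HEPES/BSA with RO-20-1724, 30 min at room temperature. cAMP read by LANCE Ultra TR-FRET after a further 30 min. Hill slope fixed at 1; at least two runs on different days, averaged pIC50 ± SD.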
Target sequence in this assay (O00574 whole entry, looked up): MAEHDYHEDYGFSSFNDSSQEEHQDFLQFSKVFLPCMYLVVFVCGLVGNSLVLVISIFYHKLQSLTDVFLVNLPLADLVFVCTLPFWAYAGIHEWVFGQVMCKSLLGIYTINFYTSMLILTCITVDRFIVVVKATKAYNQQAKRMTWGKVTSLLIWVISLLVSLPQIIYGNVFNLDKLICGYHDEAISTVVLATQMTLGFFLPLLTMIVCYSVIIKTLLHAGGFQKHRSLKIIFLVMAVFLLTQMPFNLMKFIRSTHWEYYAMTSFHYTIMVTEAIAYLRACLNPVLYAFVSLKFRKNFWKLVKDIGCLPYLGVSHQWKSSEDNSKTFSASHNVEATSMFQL

[6] = Drug metabolism in mouse liver microsomes incubated up to 1 hr; format: ADME, Microsome; settings: read-out: Drug metabolism
Outline: (§2)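 Liver microsomes (1.0 mg/mL) preincubated with compound (1 μM final) for 10 min at 37 °C. Reaction started with NADPH-generating system (NADP+, glucose-6-phosphate, G6PDH, MgCl2) in 100 mM potassium phosphate, pH 7.4. Sampled at 0, 5, 15, 30 and 60 min; percent remaining at 1 hr reported.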

[7] = system: CXCR6 receptor (Prolink-tagged, human); assay: Safety index, ratio of LC50 for toxicity in human liver microsomes to IC50 for Prolink-tagged human CXCR6 receptor; settings: read-out: Ratio LC50/IC50
[8] = Toxicity in NOD/SCID mouse xenografted with human SKHEP1 cells assessed as animal death at 30 to 60 mg/kg, po administered on day 4 to day 30 post-tumor cell inoculation; format: organism-based, SK-HEP1; settings: in vivo
[9] = Half life in mouse at 10 mg/kg, po; format: ADME, organism-based; settings: in vivo; outline: as §1
[10] = Toxicity in NOD/SCID mouse xenografted with human SKHEP1 cells assessed as effect on behavior phenotypes at 30 to 60 mg/kg, po administered on day 4 to day 30 post-tumor cell inoculation; format: organism-based, SK-HEP1; settings: in vivo
[11] = system: SK-HEP1; assay: Antitumor activity against human SKHEP1 cells xenografted in NOD/SCID mouse assessed as tumor weight at 30 mg/kg, po administered on day 4 to day 30 post-tumor cell inoculation (reference value: 151 +/- 66 mg); format: functional
[12] = target: T1, C-X-C chemokine receptor type 6; assay: Antagonist activity at Prolink-tagged human CXCR6 receptor assessed as inhibition of CXCL16-induced beta-arrestin recruitment by DiscoveRx cell based assay relative to control; set-up: concentration or dose not given beside the values; settings: concentration not given here
Outline: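 CXCR6 β-arrestin cells in assay media without G418/hygromycin, 800 cells/well, grown overnight at 37 °C; compounds added acoustically (DMSO ≤0.3%), then 20 nM CXCL16 (final) for 90 min at 37 °C. PathHunter luminescence read. Normalized between CXCL16-alone and no-ligand wells; four-parameter fit with Hill slope fixed at 1; at least two runs on different days, averaged pIC50 ± SD.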
Target sequence in this assay (O00574 whole entry, looked up): as above

[13] = target: T2, C-X-C chemokine receptor type 6 (Mus musculus, UniProt Q9EQ16); assay: Antagonist activity at mouse CXCR6 by DiscoveRx cell based beta-arrestin assay
T2 sequence (Q9EQ16 whole entry): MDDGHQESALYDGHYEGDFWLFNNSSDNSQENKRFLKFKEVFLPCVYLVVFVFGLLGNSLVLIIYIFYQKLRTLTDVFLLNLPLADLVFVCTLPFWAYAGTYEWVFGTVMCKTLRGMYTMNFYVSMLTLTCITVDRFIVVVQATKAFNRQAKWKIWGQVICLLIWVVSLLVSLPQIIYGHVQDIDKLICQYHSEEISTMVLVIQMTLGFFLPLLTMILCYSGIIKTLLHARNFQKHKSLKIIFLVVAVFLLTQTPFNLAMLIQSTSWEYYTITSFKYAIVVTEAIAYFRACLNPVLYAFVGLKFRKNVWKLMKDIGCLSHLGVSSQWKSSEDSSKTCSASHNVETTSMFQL

[14] = system: SK-HEP1; assay: Antitumor activity against human SKHEP1 cells xenografted in NOD/SCID mouse assessed as inhibition of tumor growth at 30 to 60 mg/kg, po administered on day 4 to day 30 post-tumor cell inoculation; format: functional, organism-based
[15] = target: T1, C-X-C chemokine receptor type 6; assay: Inhibition of CXCR6-mediated cell invasion in human SKHEP1 cells after 72 hrs by transwell assay; format: cell-based; settings: SK-HEP1
Outline: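 SK-HEP-1 cells, 100k/well in 0.2% FBS, seeded in upper chamber of a chemotaxis plate coated with matrigel (250 μg/ml). CXCL16 (0.6 μg/ml) in lower chamber; compound in both chambers. Kept at 37 °C, 5% CO2 and imaged hourly in IncuCyte. Migration quantified as confluence from phase-contrast images.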
Target sequence in this assay (O00574 whole entry, looked up): as the sequence (O00574 whole entry, looked up) above

[16] = Drug metabolism in human liver microsomes incubated up to 1 hr; format: ADME, Microsome; settings: read-out: Drug metabolism; outline: as §2
[17] = Toxicity in human liver microsomes; set-up: species or system Microsome
[18] = Volume of distribution at steady state in mouse at 5 mg/kg, iv; format: ADME, organism-based; settings: in vivo, read-out: Vdss
[19] = Clearance in mouse at 5 mg/kg, iv; format: ADME, organism-based; settings: in vivo
[20] = Half life in mouse at 5 mg/kg, iv; format: ADME, organism-based; settings: in vivo
[21] = Toxicity in NOD/SCID mouse xenografted with human SKHEP1 cells assessed as animal weight at 30 to 60 mg/kg, po administered on day 4 to day 30 post-tumor cell inoculation; format: organism-based, SK-HEP1; settings: in vivo
[22] = system: SK-HEP1; assay: Antitumor activity against human SKHEP1 cells xenografted in NOD/SCID mouse assessed as tumor weight at 60 mg/kg, po administered on day 4 to day 30 post-tumor cell inoculation (reference value: 151 +/- 66 mg); format: functional
[23] = Cmax in mouse at 10 mg/kg, po; format: ADME, organism-based; set-up: dose 10 mg/kg, route oral; settings: in vivo; outline: as §1
[24] = Stability in mouse plasma; format: ADME, cell-free
[25] = target: T1, C-X-C chemokine receptor type 6; assay: Antagonist activity at Prolink-tagged human CXCR6 receptor assessed as inhibition of CXCL16-induced beta-arrestin recruitment by DiscoveRx cell based assay
Target sequence in this assay (O00574 whole entry): as the sequence (O00574 whole entry, looked up) above

COc1cc(C(=O)N[C@@H]2C[C@H]3CCC[C@@H](C2)N3Cc2nc3c(C(F)(F)F)cccc3s2)cc(OC)c1OC
Activity [1]: Non-Toxic | AUC [2]: 2050 ng·h/mL | Stability [3]: Stable | Ratio [4]: >= 10 | inhibition [5]: 98% | metabolised at 1 h [6]: 100% | selectivity ratio [7]: > 40 | Activity [8]: Non-Toxic | half-life [9]: 2.82 h | Activity [10]: Non-Toxic | Activity [11]: 59 mg | inhibition [12]: 103% | IC50 [13]: > 40000 nM | Activity [14]: Active | inhibition [15]: Dose-dependent effect | metabolised at 1 h [16]: 100% | LC50 [17]: >= 25 uM | Vd [18]: 3.32 L/kg | clearance [19]: 28.4 mL/min/kg | half-life [20]: 1.58 h | Activity [21]: Non-Toxic | Activity [22]: 55 mg | Cmax [23]: 798 ng/mL | Stability [24]: Stable | IC50 [25]: 40 nM
